Test results reported in PMC4479701 (mBio, 2015).
Values after ≈ are worked out from the molar mass of the structure shown.

What was measured:
[1] = test system: Cryptococcus gattii; assay: In vitro susceptibility testing; assay type: cell-based
Summary of the method: (§1)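 Inoculum prepared per CLSI M27-A3. Plates incubated at 37°C with 5% CO2 for 24 to 96 h. MIC was the lowest concentration inhibiting 50% of growth versus the drug-free control. Minimum fungicidal concentration was also measured: serial dilutions from wells were plated on YPD agar, and MFC was the lowest concentration yielding three or fewer colonies (99% of inoculum killed).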

[2] = test system: Candida parapsilosis; assay: In vitro susceptibility testing; assay type: cell-based
Summary of the method: as §1

[3] = test system: Aspergillus fumigatus; assay: In vitro susceptibility testing; assay type: cell-based
Summary of the method: as §1

[4] = test system: Rhizopus oryzae; assay: In vitro susceptibility testing; assay type: cell-based; conditions: FTL strains (3)
Summary of the method: as §1

[5] = test system: Blastomyces dermatitis; assay: In vitro susceptibility testing; assay type: cell-based; conditions: FTL strains (10)
Summary of the method: as §1

[6] = test system: Histoplasma capsulatum; assay type: cell-based
[7] = test system: various Cryptococcus species; assay: MIC; assay type: cell-based
Summary of the method: as §1

[8] = test system: GlcCer synthesis in C. neoformans; assay: In vivo labeling with [3H]palmitate, TLC of GlcCer; assay type: cell-based; conditions: [3H]palmitate labeling
[9] = In vitro toxicity; assay type: cell-based, murine; conditions: mouse, J774.16 macrophage cells
Summary of the method: (§2)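 J774.16 murine macrophages were kept in DMEM with 10% FBS and 1% pen-strep, and used until passage eight. At passage 7, 10^5 cells/well were allowed to adhere for 14 h. Test compound was then added at 0.1 to 100 µg/ml, with drug-free wells as controls. Incubation at 37°C, 5% CO2.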

[10] = test system: J774 cells; assay: In vitro toxicity; assay type: cell-based, murine
Summary of the method: as §2

[11] = test system: C. neoformans; assay: Mouse model of cryptococcosis, intravenous infection; assay type: in vivo, mouse (CBA/J); conditions: 1.2 mg/kg/day i.p.; 8 mice per group; vehicle 7.0 ± 1.1
[12] = test system: C. albicans SC 5314; assay: Mouse model of invasive candidiasis; assay type: in vivo, mouse (CBA/J); conditions: after 21 days of infection; 1.2 mg/kg/day i.p.; 8 mice per group
Summary of the method: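 Female CBA/J mice, 8 weeks old (8 per group), were infected i.v. with 100 µl containing 10^5 C. albicans SC-5314. Test compound was given i.p. at 1.2 mg/kg/day in 100 µl PBS with 0.4% DMSO immediately after inoculation; untreated mice received vehicle. Survival was monitored. Organs of survivors were homogenized in 10 ml PBS, diluted tenfold, and plated on YPD at 30°C for 72 h for CFU.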

[13] = test system: sphingolipids of C. neoformans; assay: Sphingolipid profiling by TLC and LC-MS; assay type: cell-based
[14] = test system: GlcCer synthesis in C. albicans cells; assay: GlcCer synthesis in C. albicans; assay type: cell-based; conditions: in vitro treatment; data not shown
[15] = test system: C. neoformans; assay: NBD C6-ceramide staining; assay type: cell-based; conditions: 4 µg/ml; microscopy and FACS
Summary of the method: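 C. neoformans cells, untreated or treated with 4 µg/ml test compound, were fixed in 4% paraformaldehyde in PBS and washed. They were stained with NBD C6-ceramide for 16 h at 4°C, then incubated with 1% BSA at 4°C for 1 h to strip excess dye.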

[16] = test system: C. albicans; assay: Yeast-to-hypha differentiation; assay type: cell-based; conditions: 4 µg/ml
Summary of the method: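 C. albicans yeast and hyphal forms were counted after exposure to test compound and compared with drug-free controls. Twenty random fields, about 120 cells, were scored.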

[17] = test system: C. neoformans; assay: Transmission electron microscopy, intracellular vesicles; assay type: cell-based; conditions: 4 µg/ml, 6 h
[18] = TLC, confirmed by mass spectrometry

In the case of `Cc1ccccc1C(=O)NN=Cc1ccc(O)c(Br)c1` [BHBM, N′-(3-bromo-4-hydroxybenzylidene)-2-methylbenzohydrazide], the MIC range ([1]; FTL strains (10)) was 0.5−2 µg/ml, the MIC range ([1]; MDPL strains (3)) was 0.5−1 µg/ml and the MIC range ([2]; MDPL strains (3)) was >32 µg/mL. The MIC range ([2]; QC FTL strains) was >16 µg/mL, the MIC range ([3]; FTL strains (3)) was >16 µg/mL and the MIC range ([3]; MDPL strain (1)) was 8 µg/mL (≈ 24 µM). The MIC range [4] was 2 µg/mL (≈ 6 µM), the MIC range [5] was 0.5−1 µg/ml and the MIC range [6] was 0.125−1 µg/ml. The MIC [7] was 0.25 to 8 µg/mL (≈ 0.75 to 24 µM), the “synthesis of GlcCer” value [8] was “significantly inhibited” and the EC50 at 48 h [9] was 50 µg/mL (≈ 150 µM). The EC50/MIC80 selectivity index ([10]; J774 EC50 versus MIC) was 50, the “selectivity index (EC50/MIC ratio)” value ([10]; macrophage cell line) was > 50 and the “survival, days postinfection” value [11] was 11.1 ± 3.7 days. For the same compound, the mice still alive [12] was 62.5%, the “levels of C18 hydroxyceramide and its desaturated and methylated forms” value ([13]; LC-MS, D0 data not shown) was “decreased” and the GlcCer levels [13, 18] was “decrease”. The “dihydroceramide, sphingosine, and sphingosine-1-phosphate” value [13, 18] was “increased”, the GlcCer synthesis [14] was “inhibited GlcCer synthesis in a dose-dependent manner” and the “NBD C6-ceramide staining” value [15] was “substantial accumulation”. The yeast-to-hypha differentiation [16] was “significantly reduced”, the “volume occupied by the intracellular vesicles” value ([17]; P <0.05) was “significant increase” and the “numbers of vesicles per square micrometer of cell surface area” value ([17]; untreated 0.33 ± 0.36) was 0.84 ± 0.58.
